From ChEMBL document CHEMBL5230168, “Design, synthesis, and biological evaluation of new arjunolic acid derivatives as anticancer agents” (RSC Med Chem, 2023)

Assays:
NCI-H2170 = experiment: Cytotoxicity against human NCI-H2170 cells assessed as inhibition of cell growth incubated for 72 hrs by MTT assay; format: functional, cell-based; conditions: NCI-H2170, 72 h
Outline: (§1)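 Cells seeded per well (HT-29 4500, PANC-1 4000, SK-MEL-28 3200, A375 1200, A549 2500, H2170 and BJ 10 000) and left 24 h. They were then exposed to increasing concentrations for 72 h and incubated 1 h with MTT 0.5 mg mL−1. Formazan was dissolved in DMSO and absorbance read at 550 nm. IC50 from three independent experiments. Final DMSO ≤0.5%.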

PANC-1 [1] = experiment: Induction of apoptosis in human PANC-1 cells assessed as viable cells at 0.94 uM incubated for 24 hrs by Annexin V-FITC/PI staining based flow cytometric analysis (reference value: 89.8%); format: functional; conditions: read-out: Activity
Outline: (§2)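 PANC-1 seeded at 2 × 10^5 cells/well, grown 24 h, then treated 24 h. PI added just before flow cytometry. Quadrant percentages given as mean ± SD of three experiments. Untreated control.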

[2] = Toxicity in Balb/c mouse assessed as loss of traction indication of muscle weakness at 50 to 100 mg/kg, ip measured upto 24 hrs by Irwin test; format: organism-based; conditions: in vivo, dose 50-100 mg/kg
Outline: (§3)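 Irwin primary observation in female Balb/c mice aged 7–8 weeks, 3 per group. Single i.p. doses of 0.01, 0.1, 1, 5, 10, 50 and 100 mg kg−1 in 0.2% HPMC in saline; vehicle controls observed in parallel, non-blind. Standardized grid including rectal temperature and pupil diameter scored at 15, 30, 60, 120 and 180 min and 24 h, with continuous watch over 0–15 min.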

[3] = Toxicity in Balb/c mouse assessed as piloerection at 50 to 100 mg/kg, ip measured upto 24 hrs by Irwin test; format: organism-based; conditions: in vivo, dose 50-100 mg/kg; outline: as §3
[4] = Toxicity in Balb/c mouse assessed as abnormal gait with rolling at 50 to 100 mg/kg, ip measured upto 24 hrs by Irwin test; format: organism-based; conditions: in vivo, dose 50-100 mg/kg; outline: as §3
SK-MEL-28 = experiment: Cytotoxicity against human SK-MEL-28 cells assessed as inhibition of cell growth incubated for 72 hrs by MTT assay; format: functional, cell-based; conditions: SK-MEL-28, 72 h; outline: as §1
[5] = Toxicity in Balb/c mouse assessed as tremor at 50 to 100 mg/kg, ip measured upto 24 hrs by Irwin test; format: organism-based; conditions: in vivo, dose 50-100 mg/kg; outline: as §3
PANC-1 [6] = experiment: Induction of apoptosis in human PANC-1 cells assessed as viable cells at 1.88 uM incubated for 24 hrs by Annexin V-FITC/PI staining based flow cytometric analysis (reference value: 89.8%); format: functional; conditions: read-out: Activity; outline: as §2
PANC-1 [7] = experiment: Induction of apoptosis in human PANC-1 cells assessed as necrotic cells at 0.94 uM incubated for 24 hrs by Annexin V-FITC/PI staining based flow cytometric analysis (reference value: 3.9%); format: functional; outline: as §2
PANC-1 [8] = experiment: Induction of apoptosis in human PANC-1 cells assessed as late apoptotic cells at […] incubated for 24 hrs by Annexin V-FITC/PI staining based flow cytometric analysis (reference value: 1.1%); format: functional; outline: as §2
PANC-1 [9] = experiment: Induction of apoptosis in human PANC-1 cells assessed as late apoptotic cells at 1.88 uM incubated for 24 hrs by Annexin V-FITC/PI staining based flow cytometric analysis (reference value: 1.1%); format: functional; outline: as §2
[10] = Toxicity in Balb/c mouse assessed as decrease in activity at 50 to 100 mg/kg, ip measured upto 24 hrs by Irwin test; format: organism-based; conditions: in vivo, dose 50-100 mg/kg; outline: as §3
PANC-1 [11] = experiment: Induction of apoptosis in human PANC-1 cells assessed as early apoptotic cells at […] incubated for 24 hrs by Annexin V-FITC/PI staining based flow cytometric analysis (reference value: 5.2%); format: functional; outline: as §2
PANC-1 [12] = experiment: Synergistic cytotoxicity against human PANC-1 cells assessed as combination index at 1.88 uM incubated for 72 hrs in the presence of 94 uM gemcitabine by MTT assay; format: functional
PANC-1 [13] = experiment: Induction of apoptosis in human PANC-1 cells assessed as late apoptotic cells at 0.94 uM incubated for 24 hrs by Annexin V-FITC/PI staining based flow cytometric analysis (reference value: 1.1%); format: functional; outline: as §2
PANC-1 [14] = experiment: Induction of apoptosis in human PANC-1 cells assessed as early apoptotic cells at 2.82 uM incubated for 24 hrs by Annexin V-FITC/PI staining based flow cytometric analysis (reference value: 5.2%); format: functional; outline: as §2
[15] = Toxicity in Balb/c mouse assessed as decreased reactivity to touch at 50 to 100 mg/kg, ip measured upto 24 hrs by Irwin test; format: organism-based; conditions: in vivo, dose 50-100 mg/kg; outline: as §3
PANC-1 [16] = experiment: Cytotoxicity against human PANC-1 cells assessed as inhibition of cell growth incubated for 72 hrs by MTT assay; format: functional, cell-based; conditions: PANC-1, 72 h; outline: as §1
PANC-1 [17] = experiment: Synergistic cytotoxicity against human PANC-1 cells assessed as combination index at 0.12 uM incubated for 72 hrs in the presence of 6 uM gemcitabine by MTT assay; format: functional
PANC-1 [18] = experiment: Induction of apoptosis in human PANC-1 cells assessed as viable cells at 2.82 uM incubated for 24 hrs by Annexin V-FITC/PI staining based flow cytometric analysis (reference value: 89.8%); format: functional; conditions: read-out: Activity; outline: as §2

CCOC(=O)[C@]12CCC(C)(C)C[C@H]1C1=CC[C@@H]3[C@@]4(C)C(C=O)=C[C@@](C)(CO)[C@@H]4CC[C@@]3(C)[C@]1(C)CC2
IC50 (NCI-H2170): 1.33 µM
viability at 0.94 µM (PANC-1 [1]): 90.4%
Activity [2]: Toxic
Activity [3]: Toxic
Activity [4]: Toxic
IC50 (SK-MEL-28): 0.58 µM
Activity [5]: Toxic
viability at 1.88 µM (PANC-1 [6]): 87.3%
Activity (PANC-1 [7]): 2.6%
Activity (PANC-1 [8]): 1.1%
Activity (PANC-1 [9]): 2.2%
Activity [10]: Toxic
Activity (PANC-1 [11]): 4.9%
CI (PANC-1 [12]): 0.79
Activity (PANC-1 [13]): 1.2%
Activity (PANC-1 [14]): 9.9%
Activity [15]: Toxic
IC50 (PANC-1 [16]): 0.47 µM
CI (PANC-1 [17]): 0.93
viability at 2.82 µM (PANC-1 [18]): 84.7%
